Assay results: ChEMBL document CHEMBL2021906, “A synthetic chalcone as a potent inducer of glutathione biosynthesis” (J Med Chem, 2012)
The source made the active and inactive calls. The rule behind the calls is not given here.

Experiments:
MCF7 [1] = test: Increase in intracellular GSH level in human MCF7 cells expressing antioxidant response element at 10 uM after 6 hrs by HPLC analysis relative to control; type: functional
Summary of the method: (§1)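 In 24-well plates, AREc32 cells were treated with 10 μM for 6 or 24 h. Cells were PBS-washed, sonicated, and acidified with meta-phosphoric acid (1% v/v final), then centrifuged. GSH in the supernatant was quantified by reverse-phase HPLC with electrochemical detection (pH 3 sodium phosphate/0.9% methanol mobile phase). Results are expressed as % of untreated control, n = 3.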

MCF7 [2] = test: Increase in intracellular GSH level in human MCF7 cells expressing antioxidant response element at 10 uM after 24 hrs by HPLC analysis relative to control; type: functional; summary of the method: as §1
MCF7 [3] = test: Increase in intracellular GSH level in human MCF7 cells expressing antioxidant response element at 10 uM after 24 hrs by HPLC analysis in presence of GCL inhibitor buthionine sulfoximine; type: functional, cell-based
MCF7 [4] = test: Cytotoxicity against human MCF7 cells expressing antioxidant response element assessed as LDH release after 48 hrs; type: cell-based; conditions: MCF7, 48 h
Summary of the method: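 MCF-7/AREc32 cells (ARE-luciferase reporter line; DMEM low glucose, 10% FBS, pen/strep, Geneticin, 37 °C, 5% CO2) exposed to 0–60 μM for 48 h. LDH activity measured in medium and cell lysate via NADH consumption at 340 nm after pyruvate addition. Percent LDH release = supernatant/(supernatant + lysate) × 100. n = 3.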

MCF7 [5] = test: Increase in GCLM level in human MCF7 cells expressing antioxidant response element at 20 uM after 6 hrs by SDS-PAGE immunoblotting technique; type: functional, cell-based
Summary of the method: (§2)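 AREc32 cells in six-well plates were treated with 20 μM for 6 h, then PBS-washed, sonicated in PBS, and the cleared supernatant concentrated by evaporation. GCL holoenzyme was immunoblotted after native PAGE; GCLC and GCLM after SDS PAGE. α-GAPDH served as internal standard. The experiment was repeated once.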

MCF7 [6] = test: Increase in GCL holoenzyme formation in human MCF7 cells expressing antioxidant response element at 20 uM after 24 hrs by native-PAGE immunoblotting technique; type: functional, cell-based
MCF7 [7] = test: Increase in GCLC level in human MCF7 cells expressing antioxidant response element at 20 uM after 6 hrs by SDS-PAGE immunoblotting technique; type: functional, cell-based; summary of the method: as §2
MCF7 [8] = test: Increase in GCL holoenzyme formation in human MCF7 cells expressing antioxidant response element at 20 uM after 6 hrs by native-PAGE immunoblotting technique; type: functional, cell-based; summary of the method: as §2
MCF7 [9] = test: Increase in intracellular GSH level in human MCF7 cells expressing antioxidant response element at 10 uM after 24 hrs by HPLC analysis; type: functional, cell-based; summary of the method: as §1
[10] = target: T1, Nuclear factor erythroid 2-related factor 2 (Homo sapiens) (UniProt Q16236); test: Induction of Nrf2 transcriptional activity in human MCF7 cells antioxidant response element at 5 uM after 18 hrs by luciferase reporter gene assay in presence of p38 MAPK inhibitor SB203580; type: cell-based
T1 sequence (whole entry): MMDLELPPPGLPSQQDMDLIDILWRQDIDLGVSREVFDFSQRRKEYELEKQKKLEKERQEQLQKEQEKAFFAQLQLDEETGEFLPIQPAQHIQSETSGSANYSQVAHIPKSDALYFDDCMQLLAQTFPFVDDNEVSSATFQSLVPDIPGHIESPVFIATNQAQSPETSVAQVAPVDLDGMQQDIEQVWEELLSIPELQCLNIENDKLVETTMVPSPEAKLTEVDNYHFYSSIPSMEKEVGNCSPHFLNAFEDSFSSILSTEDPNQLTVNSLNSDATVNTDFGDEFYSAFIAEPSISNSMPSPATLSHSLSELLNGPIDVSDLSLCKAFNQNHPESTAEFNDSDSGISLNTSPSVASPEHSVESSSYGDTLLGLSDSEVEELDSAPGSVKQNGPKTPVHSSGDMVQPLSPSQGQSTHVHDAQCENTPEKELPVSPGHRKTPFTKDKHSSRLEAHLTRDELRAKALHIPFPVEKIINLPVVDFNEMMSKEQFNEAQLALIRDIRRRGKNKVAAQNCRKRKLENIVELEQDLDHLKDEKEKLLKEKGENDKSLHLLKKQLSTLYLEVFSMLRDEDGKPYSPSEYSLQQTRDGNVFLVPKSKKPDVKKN

MCF7 [11] = test: Increase in intracellular GSH level in human MCF7 cells expressing antioxidant response element at 10 uM after 24 hrs in presence of JNK inhibitor SP600125; type: functional, cell-based
Summary of the method: (§3)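 AREc32 cells received 10 μM for 24 h along with 20 μM buthionine sulfoximine, SP600125, SB203580 or MnTDE-1,3-IP5+. Intracellular GSH was measured by HPLC with electrochemical detection after sonication and meta-phosphoric acid extraction. n = 3, with group differences tested at P < 0.05.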

[12] = target: T1, Nuclear factor erythroid 2-related factor 2 (Homo sapiens); test: Induction of Nrf2 transcriptional activity in human MCF7 cells antioxidant response element at 5 uM after 18 hrs by luciferase reporter gene assay in presence of catalytic antioxidant MnTDE-1,3-IP5+; type: cell-based
[13] = target: T1, Nuclear factor erythroid 2-related factor 2 (Homo sapiens); test: Induction of Nrf2 transcriptional activity in human MCF7 cells antioxidant response element at 5 uM after 18 hrs by luciferase reporter gene assay in presence of JNK inhibitor SP600125; type: cell-based
[14] = target: T1, Nuclear factor erythroid 2-related factor 2 (Homo sapiens); test: Induction of Nrf2 transcriptional activity in human MCF7 cells antioxidant response element at 5 uM after 18 hrs by luciferase reporter gene assay relative to tert-butylhydroquinone; type: cell-based
Summary of the method: (§4)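 AREc32 cells (stable ARE-driven firefly luciferase) grown in 12-well plates to ~60% confluence were exposed to 5 μM for 18 h, alongside sulforaphane or tBHQ at 5 μM. Cells were lysed and centrifuged, and luciferase activity was read on a luminometer using an enhanced luciferase kit. n = 4.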

MCF7 [15] = test: Increase in intracellular GSH level in human MCF7 cells expressing antioxidant response element at 10 uM after 24 hrs in presence of catalytic antioxidant MnTDE-1,3IP5+; type: functional, cell-based; summary of the method: as §3
[16] = target: T1, Nuclear factor erythroid 2-related factor 2 (Homo sapiens); test: Induction of Nrf2 transcriptional activity in human MCF7 cells antioxidant response element at 5 uM after 18 hrs by luciferase reporter gene assay relative to sulforaphane; type: cell-based; summary of the method: as §4
[17] = target: T1, Nuclear factor erythroid 2-related factor 2 (Homo sapiens); test: Induction of Nrf2 transcriptional activity in human MCF7 cells antioxidant response element at 5 uM after 18 hrs by luciferase reporter gene assay relative to 2,5-DHC; type: cell-based; summary of the method: as §4
MCF7 [18] = test: Increase in intracellular GSH level in human MCF7 cells expressing antioxidant response element at 10 uM after 24 hrs in presence of p38 MAPK inhibitor SB203580; type: functional, cell-based; summary of the method: as §3

Structure (SMILES)	Activity (MCF7 [1]) [%]	Activity (MCF7 [2]) [%]	other results
COc1cccc(OC)c1/C=C/C(=O)c1ccccc1	111	189	–
COc1ccc(C(=O)/C=C/c2c(OC)cc(OC)cc2OC)c(O)c1	91	104	Activity (MCF7 [3]): inactive
COc1ccc(C(=O)/C=C/c2cccc(F)c2)c(OC)c1	78	173	–
COc1cccc(OC)c1C(=O)/C=C/c1ccccc1	87	158	–
COc1cccc(OC)c1/C=C/C(=O)c1c(Cl)cccc1Cl	93	120	–
O=C(/C=C/c1ccccc1)c1cc(O)ccc1O	82	177	IC50 (MCF7 [4]): 33 µM; Activity (MCF7 [5]): inactive; Activity (MCF7 [6]): inactive; Activity (MCF7 [7]): inactive; Activity (MCF7 [8]): Active; Activity (MCF7 [3]): inactive
COc1cc(OC)c(C(=O)/C=C/c2ccccc2)c(OC)c1	91	209	–
COc1cc(OC)c(C(=O)/C=C/c2c(Cl)cc(Cl)cc2Cl)c(OC)c1	119	246	–
O=C(/C=C/c1ccccc1)c1ccccc1 [CHALCONE]	103	115	–
COc1cccc(OC)c1C(=O)/C=C/c1ccc(F)cc1F	104	182	–
COc1cccc(OC)c1C(=O)/C=C/c1ccccc1Cl	105	211	–
COc1ccc(C(=O)/C=C/c2ccccc2Cl)c(OC)c1	109	232	–
C[S+]([O-])CCCCN=C=S (racemic)	–	–	Activity (MCF7 [9]): Active; Activity (MCF7 [3]): inactive
COc1cccc(OC)c1C(=O)/C=C/c1ccccc1[N+](=O)[O-]	106	204	–
COc1ccc(C(=O)/C=C/c2c(OC)cccc2OC)c(O)c1	90	231	–
COc1cc(O)c(C(=O)/C=C/c2c(F)cccc2F)c(OC)c1	135	226	–

Structure (SMILES)	Activity (MCF7 [1]) [%]	Activity (MCF7 [2]) [%]	other results
COc1ccc(C(=O)/C=C/c2ccc(OC)cc2OC)c(O)c1	114	160	–
COc1cc(O)c(C(=O)/C=C/c2ccccc2)c(OC)c1 [FLAVOKAWAIN B]	101	191	–
CC(C)(C)c1cc(O)ccc1O	–	–	Activity (MCF7 [9]): Active; Activity (MCF7 [3]): inactive
COc1cc(OC)c(C(=O)/C=C/c2c(F)cccc2F)c(OC)c1	118	223	–
COc1ccc(C(=O)/C=C/c2c(Cl)cccc2Cl)c(O)c1	107	193	–
COc1cccc(OC)c1C(=O)/C=C/c1cccc(Cl)c1	88	165	–
COc1cc(O)c(C(=O)/C=C/c2ccccc2Cl)c(OC)c1	107	299	Activity (MCF7 [9]): Active; IC50 (MCF7 [4]): 25 µM; Activity [10]: Active; Activity (MCF7 [5]): inactive; Activity (MCF7 [11]): Active; Activity [12]: inactive; Activity [13]: inactive; Ratio [14]: 10; Activity (MCF7 [15]): Active; Activity (MCF7 [7]): inactive; Ratio [16]: 4; Ratio [17]: 4; Activity (MCF7 [8]): Active; Activity (MCF7 [18]): Active; Activity (MCF7 [3]): inactive
O=C(/C=C/c1c(Cl)cccc1Cl)c1ccccc1O	108	180	–
COc1ccc(C(=O)/C=C/c2cc(OC)ccc2OC)c(O)c1	100	153	–
COc1ccc(C(=O)/C=C/c2cccc(OC)c2OC)c(O)c1	100	174	–
COc1cc(O)c(C(=O)/C=C/c2c(Cl)cccc2Cl)c(OC)c1	119	250	–
COc1cccc(OC)c1C(=O)/C=C/c1c(Cl)cccc1Cl	122	256	–
COc1cccc(O)c1C(=O)/C=C/c1c(Cl)cccc1Cl	88	183	–
COc1cccc(OC)c1C(=O)/C=C/c1ccccc1F	103	195	–
COc1cc(OC)c(/C=C/C(=O)c2ccc(Cl)c(Cl)c2)c(OC)c1	98	88	–
COc1cccc(OC)c1C(=O)/C=C/c1cccc(F)c1	82	171	–
